How the values were obtained:
[1] = target: DNA topoisomerase 2-alpha (Homo sapiens) (UniProt P11388); experiment: Inhibition of human topoisomerase 2alpha assessed as relaxation of supercoiled DNA pBR322 at 2 uM relative to etoposide
Procedure, shortened: (§1)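 Human topo IIα (2 units) with 200 ng supercoiled pBR322 in 10 mM Tris-HCl pH 7.9, 50 mM NaCl, 5 mM MgCl2, 1 mM EDTA, 1 mM ATP, 15 µg/mL BSA, 30 min at 30 °C. Compounds at 2 or 10 µM, from 20 mM DMSO stocks. Stopped with EDTA. Products on 1% agarose, stained with ethidium bromide. Supercoiled DNA quantified under UV.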

[2] = target: DNA topoisomerase 2-alpha (Homo sapiens) (UniProt P11388); experiment: Inhibition of human topoisomerase 2alpha assessed as relaxation of supercoiled DNA pBR322 at 10 uM relative to etoposide; procedure, shortened: as §1
[3] = test system: DU-145; experiment: Cytotoxicity against human DU145 cells; assay type: functional, cell-based
Procedure, shortened: (§2)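 Cells seeded at 2–4 × 10⁴ per well, grown overnight in medium with 10% FBS at 37 °C under 5% CO₂. On day 2 the medium was replaced with medium holding graded compound concentrations. Absorbance was read at 450 nm. IC50 came from a four-parameter logistic fit. Mean ± SD of three experiments, each in triplicate.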

[4] = test system: HCT-116; experiment: Cytotoxicity against human HCT116 cells; assay type: functional, cell-based; procedure, shortened: as §2
[5] = test system: HeLa; experiment: Cytotoxicity against human HeLa cells; assay type: functional, cell-based; procedure, shortened: as §2
[6] = test system: MDA-MB-231; experiment: Cytotoxicity against human MDA-MB-231 cells; assay type: functional, cell-based; procedure, shortened: as §2
[7] = test system: HL-60; experiment: Cytotoxicity against human HL60 cells; assay type: functional, cell-based; procedure, shortened: as §2
[8] = organism: Bos taurus; experiment: Inhibition of calf thymus topoisomerase 1 assessed as relaxation of supercoiled DNA pBR322 at 2 uM relative to camptothecin
[9] = organism: Bos taurus; experiment: Inhibition of calf thymus topoisomerase 1 assessed as relaxation of supercoiled DNA pBR322 at 20 uM relative to camptothecin

Chain of DNA topoisomerase 2-alpha (Homo sapiens) (P11388 whole entry): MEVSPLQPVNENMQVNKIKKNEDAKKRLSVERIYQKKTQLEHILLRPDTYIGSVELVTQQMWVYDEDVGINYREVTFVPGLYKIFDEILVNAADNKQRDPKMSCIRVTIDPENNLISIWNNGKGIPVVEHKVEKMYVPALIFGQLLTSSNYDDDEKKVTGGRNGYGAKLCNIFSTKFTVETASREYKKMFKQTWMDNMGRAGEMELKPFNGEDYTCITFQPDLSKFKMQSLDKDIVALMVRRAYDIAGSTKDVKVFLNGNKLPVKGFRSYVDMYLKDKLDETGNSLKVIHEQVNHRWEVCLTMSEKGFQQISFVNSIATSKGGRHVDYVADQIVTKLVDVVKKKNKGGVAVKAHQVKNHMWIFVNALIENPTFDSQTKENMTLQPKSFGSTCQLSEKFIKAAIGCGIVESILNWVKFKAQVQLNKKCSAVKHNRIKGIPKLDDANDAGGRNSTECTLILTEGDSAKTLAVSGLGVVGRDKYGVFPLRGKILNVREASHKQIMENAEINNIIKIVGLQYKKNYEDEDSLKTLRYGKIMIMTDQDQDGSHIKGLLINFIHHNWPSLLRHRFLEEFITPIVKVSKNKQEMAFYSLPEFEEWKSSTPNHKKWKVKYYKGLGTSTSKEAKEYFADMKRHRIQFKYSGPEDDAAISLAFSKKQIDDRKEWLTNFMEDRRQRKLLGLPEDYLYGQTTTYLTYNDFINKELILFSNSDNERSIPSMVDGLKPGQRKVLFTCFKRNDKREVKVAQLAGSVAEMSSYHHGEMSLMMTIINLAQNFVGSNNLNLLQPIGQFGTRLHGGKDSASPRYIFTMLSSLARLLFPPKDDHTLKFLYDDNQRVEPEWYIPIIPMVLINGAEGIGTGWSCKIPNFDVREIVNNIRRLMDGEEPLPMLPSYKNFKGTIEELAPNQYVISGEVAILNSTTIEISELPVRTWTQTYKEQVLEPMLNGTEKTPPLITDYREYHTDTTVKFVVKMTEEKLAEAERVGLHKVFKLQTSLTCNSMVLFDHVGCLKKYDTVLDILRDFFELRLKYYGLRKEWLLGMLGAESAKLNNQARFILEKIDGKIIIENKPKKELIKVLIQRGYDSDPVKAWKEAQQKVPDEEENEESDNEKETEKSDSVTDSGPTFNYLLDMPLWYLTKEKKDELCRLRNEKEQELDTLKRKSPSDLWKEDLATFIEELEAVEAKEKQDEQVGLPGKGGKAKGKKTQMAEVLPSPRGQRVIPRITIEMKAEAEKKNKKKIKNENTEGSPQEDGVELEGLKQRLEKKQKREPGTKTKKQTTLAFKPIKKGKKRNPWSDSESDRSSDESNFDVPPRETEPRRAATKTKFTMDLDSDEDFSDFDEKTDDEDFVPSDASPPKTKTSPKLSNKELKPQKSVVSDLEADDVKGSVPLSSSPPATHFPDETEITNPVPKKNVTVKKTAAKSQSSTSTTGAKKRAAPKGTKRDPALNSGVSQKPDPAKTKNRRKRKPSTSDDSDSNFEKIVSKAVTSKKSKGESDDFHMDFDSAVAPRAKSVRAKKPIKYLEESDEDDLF

## N[C@H]1CCN(c2c(F)cc3c(=O)c(C(=O)O)cn4c3c2Oc2ccc(Cl)cc2-4)C1
[1]
  inhibition: 89%
[2]
  inhibition: 88.6%
[3]
  IC50: 17.6 µM
[4]
  IC50: 2.56 µM
[5]
  IC50: 2.01 µM
[6]
  IC50: 19.3 µM
[7]
  IC50: 1.63 µM
[8]
  inhibition: 87.9%
[9]
  inhibition: 86.1%

## O=C(O)c1cn2c3c(c(F)c(F)cc3c1=O)Oc1ccccc1-2
[1]
  inhibition: 0.5%
[2]
  inhibition: 82.4%
[3]
  IC50: > 50 µM
[4]
  IC50: 6.3 µM
[5]
  IC50: > 50 µM
[6]
  IC50: > 50 µM
[7]
  IC50: > 50 µM
[8]
  inhibition: 53.5%
[9]
  inhibition: 96.6%

## N[C@H]1CCN(c2c(F)cc3c(=O)c(C(=O)O)cn4c3c2Oc2nc(O)ncc2-4)C1
[1]
  inhibition: 0%
[2]
  inhibition: 28.8%
[3]
  IC50: > 50 µM
[4]
  IC50: > 50 µM
[5]
  IC50: > 50 µM
[6]
  IC50: > 50 µM
[7]
  IC50: > 50 µM
[8]
  inhibition: 32.4%
[9]
  inhibition: 0%

## N[C@H]1CCN(c2c(F)cc3c(=O)c(C(=O)O)cn4c3c2Oc2cc(S(=O)(=O)O)c3ccccc3c2-4)C1
[1]
  inhibition: 1.9%
[2]
  inhibition: 24.7%
[3]
  IC50: > 50 µM
[4]
  IC50: > 50 µM
[5]
  IC50: > 50 µM
[6]
  IC50: > 50 µM
[7]
  IC50: > 50 µM
[8]
  inhibition: 39.1%
[9]
  inhibition: 25%

## CC[C@@]1(O)C(=O)OCc2c1cc1n(c2=O)Cc2cc3ccccc3nc2-1 [CAMPTOTHECIN]
[3]
  IC50: 3.2 µM
[4]
  IC50: 1 µM
[5]
  IC50: 1.08 µM
[6]
  IC50: 4.16 µM
[7]
  IC50: 0.013 µM
[8]
  inhibition: 63.3%
[9]
  inhibition: 84.1%

## COc1cc([C@@H]2c3cc4c(cc3[C@@H](O[C@@H]3O[C@@H]5CO[C@@H](C)O[C@H]5[C@H](O)[C@H]3O)[C@H]3COC(=O)[C@H]23)OCO4)cc(OC)c1O [ETOPOSIDE]
[1]
  inhibition: 0.7%
[2]
  inhibition: 40.9%
[3]
  IC50: 29.8 µM
[4]
  IC50: 15.1 µM
[5]
  IC50: 18.2 µM
[6]
  IC50: 16.2 µM
[7]
  IC50: 1.44 µM

## COc1cccc2c1C(=O)c1c(O)c3c(c(O)c1C2=O)C[C@@](O)(C(=O)CO)C[C@@H]3O[C@H]1C[C@H](N)[C@H](O)[C@H](C)O1 [DOXORUBICIN]
[3]
  IC50: 1.57 µM
[4]
  IC50: 1.1 µM
[5]
  IC50: 3.09 µM
[6]
  IC50: 1.39 µM
[7]
  IC50: 0.72 µM

## N[C@H]1CCN(c2c(F)cc3c(=O)c(C(=O)O)cn4c3c2Sc2ccccc2-4)C1
[1]
  inhibition: 57%
[2]
  inhibition: 91.7%
[3]
  IC50: 19.3 µM
[4]
  IC50: 2.41 µM
[5]
  IC50: 5.08 µM
[6]
  IC50: 19.2 µM
[7]
  IC50: 11.5 µM
[8]
  inhibition: 45.1%
[9]
  inhibition: 97.2%

## N[C@H]1CCN(c2c(F)cc3c(=O)c(C(=O)O)cn4c3c2Oc2ccc([N+](=O)[O-])cc2-4)C1
[1]
  inhibition: 26%
[2]
  inhibition: 91.6%
[3]
  IC50: 13.8 µM
[4]
  IC50: 7.45 µM
[5]
  IC50: 17.7 µM
[6]
  IC50: 19.8 µM
[7]
  IC50: 9.93 µM
[8]
  inhibition: 65.7%
[9]
  inhibition: 95.3%

## N[C@H]1CCN(c2c(F)cc3c(=O)c(C(=O)O)cn4c3c2Oc2ccccc2-4)C1
[1]
  inhibition: 89.1%
[2]
  inhibition: 89.4%
[3]
  IC50: 1.82 µM
[4]
  IC50: 0.87 µM
[5]
  IC50: 2.33 µM
[6]
  IC50: 4.34 µM
[7]
  IC50: 2.4 µM
[8]
  inhibition: 88.9%
[9]
  inhibition: 90.2%
